Test results: ChEMBL document CHEMBL1122655, “Gamma-aminobutyric acid esters. 1. Synthesis, brain uptake, and pharmacological studies of aliphatic and steroid esters of gamma-aminobutyric acid” (J Med Chem, 1984)
“And” between values parts separate entries of the source, which are not always exact repeats. Identical values can stand only once. Each block holds one compound with its values, some of them ahead of it.

Assays:
[1] = test system: Mus musculus; experiment: Anticonvulsant activity is the ability to increase the survival time of mouse ssubjected to bicuculline induced seizures at 24 hr after pretreament with compound (30 mg/kg, ip); assay type: functional
[2] = test system: Mus musculus; experiment: Anticonvulsant activity is the ability to delay the onset of bicuculline induced seizures in mouse at 24 hr after pretreament with compound (3 mg/kg, ip); assay type: functional
Outline: (§1)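 Mice given test article ip 24 h before bicuculline (0.3 mg/kg sc). Latency to onset of generalized tonic-clonic seizures was recorded in seconds and expressed as % of saline control. Means ± SEM, n ≥ 6 per group.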

[3] = test system: Mus musculus; experiment: Uptake of the [14C]-compound in mouse liver 60 minutes after sc administration of 24 mg/kg.; assay type: functional; conditions: route subcutaneous, in the assay text read “mouse brain” for “mouse liver”
[4] = test system: Mus musculus; experiment: Uptake of the [14C]-compound in mouse liver 180 min after sc administration of 24 mg/kg.; assay type: functional; conditions: route subcutaneous, in the assay text read “mouse brain” for “mouse liver”
Outline: (§2)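 [14C]-labeled ester injected sc into mice in 25% propylene glycol/water. At the stated time, brain and liver were homogenized in SDS/urea/EDTA phosphate solvent, pH 7.4, and counted by liquid scintillation. Uptake was calculated per gram tissue (nmol/g).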

[5] = Partition coefficient in 1-octanol/water system; assay type: physicochemical
Outline: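 1-Octanol/water partition coefficient determined with the U-14C-labeled esters, read by radioactivity.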

[6] = test system: Mus musculus; experiment: Brain penetration index is the ratio of the uptake in brain/liver X 100, 5 min after sc administration of 24 mg/kg of the [14C]-compound.; assay type: functional; conditions: route subcutaneous
Outline: (§3)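 [14C]-labeled ester injected sc into mice in 0.5 mL of 25% propylene glycol in water, killed at 5 min. Brain and liver were weighed and homogenized in SDS/6 M urea/EDTA phosphate solvent, pH 7.4, then counted by liquid scintillation. BPI = [brain]/[liver] × 100. Means ± SEM, n = 3.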

[7] = test system: Mus musculus; experiment: Anticonvulsant activity is the ability to increase the survival time of mouse ssubjected to bicuculline induced seizures at 24 hr after pretreament with compound (3 mg/kg, ip); assay type: functional
[8] = test system: Mus musculus; experiment: Evaluation of General motor activity in mouse 60 mins postinjection (ip) of 3 mg/kg; assay type: functional
Outline: (§4)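 Male BALB-c mice (18-24 g) given compound ip in 25% propylene glycol/water. Each was monitored singly for 60 min in an electronic activity monitor. Cumulative activity was expressed as % of vehicle control; mean ± SEM, n = 6, t test.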

[9] = test system: Mus musculus; experiment: Uptake of the [14C]-compound in mouse brain 5 minutes after sc administration of 24 mg/kg.; assay type: functional; conditions: route subcutaneous; outline: as §2
[10] = target: GABA-A receptor; anion channel; experiment: Inhibition of [3H]GABA binding to synaptic membranes from rat cerebellum; assay type: tissue-based
Outline: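 [3H]GABA (15 nM) binding to rat cerebellum synaptic membranes. At least two concentrations above and below IC50, each at least in triplicate. IC50 was obtained by fitting linearized transformations of the data.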

[11] = test system: Mus musculus; experiment: Anticonvulsant activity is the ability to delay the onset of bicuculline induced seizures in mouse at 24 hr after pretreament with compound (84 mg/kg, ip); assay type: functional; outline: as §1
[12] = test system: Mus musculus; experiment: Evaluation of General motor activity in mouse 60 mins postinjection (ip) of 33 mg/kg*; assay type: functional; outline: as §4
[13] = test system: Mus musculus; experiment: Evaluation of General motor activity in mouse 60 mins postinjection (ip) of 10 mg/kg; assay type: functional; outline: as §4
[14] = test system: Mus musculus; experiment: Anticonvulsant activity is the ability to delay the onset of bicuculline induced seizures in mouse at 24 hr after pretreament with compound (16 mg/kg, ip); assay type: functional; outline: as §1
[15] = test system: Mus musculus; experiment: Anticonvulsant activity is the ability to increase the survival time of mouse ssubjected to bicuculline induced seizures at 24 hr after pretreament with compound (16 mg/kg, ip); assay type: functional
[16] = test system: Mus musculus; experiment: Anticonvulsant activity is the ability to delay the onset of bicuculline induced seizures in mouse at 24 hr after pretreament with compound (30 mg/kg, ip); assay type: functional; outline: as §1
[17] = species: Rattus norvegicus; experiment: Enzymatic hydrolysis of cholesteryl [14C]-compound by Rat Brain Homogenate at 30 min; assay type: functional
Outline: (§5)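 Cholesteryl-[14C]GABA ester (3 mg/mL) incubated at 37 °C with rat brain homogenate 10,000g supernatant (S1; 0.8 mg/mL protein). Aliquots were quenched with ethanol and run on silica TLC (CHCl3/MeOH/HOAc 18:6:1) to quantify unreacted substrate (nmol). Control was the initial substrate amount.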

[18] = species: Rattus norvegicus; experiment: Enzymatic hydrolysis of cholesteryl [14C]-compound by Rat Brain Homogenate at 10 min; assay type: functional; outline: as §5
[19] = test system: Mus musculus; experiment: Uptake of the [14C]-compound in mouse liver 5 minutes after sc administration of 24 mg/kg.; assay type: functional; conditions: route subcutaneous; outline: as §2
[20] = test system: Mus musculus; experiment: Uptake of the [14C]-compound in mouse liver 15 minutes after sc administration of 24 mg/kg.; assay type: functional; conditions: route subcutaneous, in the assay text read “mouse brain” for “mouse liver”; outline: as §2
[21] = species: Rattus norvegicus; experiment: Enzymatic hydrolysis of cholesteryl [14C]-compound by Rat Brain Homogenate at 60 min; assay type: functional; outline: as §5
[22] = test system: Mus musculus; experiment: Anticonvulsant activity is the ability to increase the survival time of mouse ssubjected to bicuculline induced seizures at 24 hr after pretreament with compound (12 mg/kg, ip); assay type: functional
[23] = test system: Mus musculus; experiment: Evaluation of General motor activity in mouse 60 mins postinjection (ip) of 12 mg/kg; assay type: functional; outline: as §4
[24] = test system: Mus musculus; experiment: Anticonvulsant activity is the ability to delay the onset of bicuculline induced seizures in mouse at 24 hr after pretreament with compound (36 mg/kg, ip); assay type: functional; outline: as §1
[25] = test system: Mus musculus; experiment: Uptake of the [14C]-compound in mouse liver 5 minutes after sc administration of 90 mg/kg.; assay type: functional; conditions: route subcutaneous
Outline: (§6)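 Mice were given the 14C-labeled compound sc in 25% propylene glycol in water and killed at 5 min. Liver was removed, weighed and homogenized in 1% SDS in 6 M urea with 19 mM EDTA and 0.03 M phosphate, pH 7.4. Homogenate aliquots were counted by liquid scintillation, and uptake per gram of tissue was calculated. Mean ± SEM, n = 3.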

[26] = test system: Mus musculus; experiment: Uptake of the [14C]-compound in mouse brain 15 minutes after sc administration of 90 mg/kg.; assay type: functional; conditions: route subcutaneous; outline: as §2
[27] = test system: Mus musculus; experiment: Uptake of the [14C]-compound in mouse brain 5 minutes after sc administration of 90 mg/kg.; assay type: functional; conditions: route subcutaneous; outline: as §2
[28] = test system: Mus musculus; experiment: Brain penetration index is the ratio of the uptake in brain/liver X 100, 5 min after sc administration of 90 mg/kg of the [14C]-compound.; assay type: functional; conditions: route subcutaneous; outline: as §3
[29] = test system: Mus musculus; experiment: Anticonvulsant activity is the ability to increase the survival time of mouse ssubjected to bicuculline induced seizures at 24 hr after pretreament with compound (25 mg/kg, ip); assay type: functional
[30] = test system: Mus musculus; experiment: Evaluation of General motor activity in mouse 60 mins postinjection (ip) of 36 mg/kg =; assay type: functional; outline: as §4
[31] = test system: Mus musculus; experiment: Anticonvulsant activity is the ability to delay the onset of bicuculline induced seizures in mouse at 24 hr after pretreament with compound (12mg/kg, ip); assay type: functional; outline: as §1
[32] = test system: Mus musculus; experiment: Anticonvulsant activity is the ability to increase the survival time of mouse ssubjected to bicuculline induced seizures at 24 hr after pretreament with compound (17mg/kg, ip); assay type: functional
[33] = test system: Mus musculus; experiment: Anticonvulsant activity is the ability to delay the onset of bicuculline induced seizures in mouse at 24 hr after pretreament with compound (50 mg/kg, ip); assay type: functional; outline: as §1
[34] = test system: Mus musculus; experiment: Anticonvulsant activity is the ability to increase the survival time of mouse ssubjected to bicuculline induced seizures at 24 hr after pretreament with compound (50 mg/kg, ip); assay type: functional
[35] = test system: Mus musculus; experiment: Anticonvulsant activity is the ability to delay the onset of bicuculline induced seizures in mouse at 24 hr after pretreament with compound (25 mg/kg, ip); assay type: functional; outline: as §1
[36] = test system: Mus musculus; experiment: Anticonvulsant activity is the ability to increase the survival time of mouse ssubjected to bicuculline induced seizures at 24 hr after pretreament with compound (36 mg/kg, ip); assay type: functional
[37] = test system: Mus musculus; experiment: Uptake of the [14C]-compound in mouse brain 45 minutes after sc administration of 90 mg/kg.; assay type: functional; conditions: route subcutaneous; outline: as §2
[38] = test system: Mus musculus; experiment: Anticonvulsant activity is the ability to delay the onset of bicuculline induced seizures in mouse at 24 hr after pretreament with compound (17 mg/kg, ip); assay type: functional; outline: as §1
[39] = test system: Mus musculus; experiment: Uptake of the [14C]-compound in mouse liver 5 minutes after sc administration of 74 mg/kg.; assay type: functional; conditions: route subcutaneous; outline: as §6
[40] = test system: Mus musculus; experiment: Evaluation of General motor activity in mouse 60 mins postinjection (ip) of 60 mg/kg; assay type: functional; outline: as §4
[41] = test system: Mus musculus; experiment: Uptake of the [14C]-compound in mouse brain 5 minutes after sc administration of 74 mg/kg.; assay type: functional; conditions: route subcutaneous; outline: as §2
[42] = test system: Mus musculus; experiment: Brain penetration index is the ratio of the uptake in brain/liver X 100, 5 min after sc administration of 74 mg/kg of the [14C]-compound.; assay type: functional; conditions: route subcutaneous; outline: as §3
[43] = test system: Mus musculus; experiment: Evaluation of General motor activity in mouse 60 mins postinjection (ip) of 128 mg/kg; assay type: functional; outline: as §4
[44] = Partition coefficient in 1-octanol/water system measured using radio active compounds; assay type: physicochemical
Outline: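 1-Octanol/water partition coefficient, measured with the 14C-labeled compounds.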

[45] = test system: Mus musculus; experiment: Evaluation of General motor activity in mouse at dose 200 mg/kg; assay type: functional; outline: as §4
[46] = test system: Mus musculus; experiment: Brain penetration index is the ratio of the uptake in brain/liver X 100, 5 min after sc administration of 41 mg/kg of the [14C]-compound.; assay type: functional; conditions: route subcutaneous; outline: as §3
[47] = test system: Mus musculus; experiment: Uptake of the [14C]-compound in mouse liver 5 minutes after sc administration of 41 mg/kg.; assay type: functional; conditions: route subcutaneous; outline: as §6
[48] = test system: Mus musculus; experiment: Uptake of the [14C]-compound in mouse brain 5 minutes after sc administration of 41 mg/kg.; assay type: functional; conditions: route subcutaneous; outline: as §2
[49] = test system: Mus musculus; experiment: Evaluation of General motor activity in mouse 60 mins postinjection (ip) of 16 mg/kg; assay type: functional; outline: as §4
[50] = test system: Mus musculus; experiment: Uptake of the [14C]-compound in mouse brain 15 minutes after sc administration of 41 mg/kg.; assay type: functional; conditions: route subcutaneous; outline: as §2

Structure (SMILES): CC(C)CCCC(C)C1CCC2C3CC=C4CC(OC(=O)CCCN)CCC4(C)C3CCC12C (configuration not stated)
Survival time [1]: 104
Onset seizure [2]: 120
Brain concentration [3]: 0.79 nmol/g
Brain concentration [4]: 0.6 nmol/g
K [5]: 110
Brain penetration index [6]: 25%
Survival time [7]: 95
Motor activity [8]: 67
Brain concentration [9]: 0.17 nmol/g
IC50 [10]: 10 µM
Onset seizure [11]: 137
Motor activity [12]: 15
Motor activity [13]: 49
Onset seizure [14]: 129
Survival time [15]: 101 and 109
Onset seizure [16]: 130
Amount of unreacted substrate [17]: 43.5
Amount of unreacted substrate [18]: 53
Liver concentration [19]: 0.69 nmol/g
Brain concentration [20]: 0.67 nmol/g
Amount of unreacted substrate [21]: 34.5

Structure (SMILES): CC/C=C/C/C=C/C/C=C/CCCCCCCCOC(=O)CCCN
Survival time [22]: 118
Motor activity [23]: 90
Onset seizure [24]: 50
Liver concentration [25]: 142 nmol/g
Brain concentration [26]: 11 nmol/g
Brain concentration [27]: 3.5 nmol/g
IC50 [10]: 40 µM
Brain penetration index [28]: 2%
Survival time [29]: 68
Motor activity [30]: 74
Onset seizure [31]: 102
Survival time [32]: 111
Onset seizure [33]: 40
Survival time [34]: 63
Onset seizure [35]: 78
Survival time [36]: 62
Brain concentration [37]: 24.9 nmol/g
Onset seizure [38]: 73

Structure (SMILES): CCCCOC(=O)CCCN
Liver concentration [39]: 28 nmol/g
Motor activity [40]: 89
Brain concentration [41]: 19.2 nmol/g
Brain penetration index [42]: 74%
Motor activity [43]: 83

K [44]: 0.004
Structure (SMILES): NCCCC(=O)O [GAMMA-AMINOBUTYRIC ACID]
Motor activity [45]: 100

Structure (SMILES): C[C@@H]1CC2C3CCC4=CC(=O)C=CC4(C)C3(F)C(O)CC2(C)C1(O)C(=O)COC(=O)CCCN (some centres not stated)
K [5]: 0.9
Brain penetration index [46]: 81%
Liver concentration [47]: 10.8 nmol/g
Brain concentration [48]: 8.7 nmol/g
Motor activity [49]: 94
Brain concentration [50]: 21.5 nmol/g
